This is a sample that favours compounds with a hit; in the whole collection about 2.3% have one here.
tolC growth inh = growth inhibitors of E. coli BW25113 tolC mutant. OD615. 2.2% of 65,000 active. growth inhibition, % at 10 µM (by protocol);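 active = growth inhibition at or above a cutoff equal to the mean over every tested compound plus 3 SD, cut at about 60% in these data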;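 note: growth measured after 20 h incubation at 37 °C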
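Test system: E. coli BW25113 ΔtolC::kan bacteria | Medium: Kanamycin-containing LB broth (50 µg/mL) | Dosing: One dose of 10 µM final | Times: 20 h incubation with compound, 37 °C | Detection: Optical density read at 615 nm | Read-out basis: Percent growth inhibition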
E coli WT exp = growth inhibitors of E. coli BW25113 wild type. 0.15% of 98,000 active. growth inhibition, % at 100 µM. AID 710. OD600 absorbance;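 active = growth inhibition above about 50% at one test dose, limit read from the data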;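 note: growth measured after 20 h incubation at 37 °C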
CD11b adhes inh = inhibitors of human CD11b/CD18 binding to fibrinogen; P05107+P11215; K562 CD11b/CD18 adhesion to fibrinogen, ATPlite luminescence; Mn2+ added to activate the integrin; inhibition, % at 10 µM; 0.54% of 93,000 active; AID 1497;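 active = primary inhibition of 50% or more at 10 µM, then 40% or more on retest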
CD11b adhes enh = increases human CD11b/CD18 adhesion to fibrinogen; AID 1499; K562 CD11b/CD18 adhesion to fibrinogen, ATPlite luminescence; 0.07% of 93,000 active; activation, % at 10 µM; P05107+P11215;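 active = 10 µM primary screen giving 50% or more activity, confirmed by 40% or more on retest at that dose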
Pyk2 oligo antag = antagonists of human Pyk2 oligomerization. AID 1347419. Q14289. Q293 cells, Pyk2 FERM NanoBiT luminescence; active compounds read low. 0.83% of 99,000 active. z-score (the deposit names both 25 µM and 10 µM);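 active = Z-score of -3 or lower, scaled per plate to the spread of control and sample wells; inactive = z-score above -3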;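 note: negative z-score means lost luminescence so less FERM oligomerization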
Starred values were filed as active, the others as inactive; . = no result shown.

SMILES | tolC growth inh | E coli WT exp | CD11b adhes inh | CD11b adhes enh | Pyk2 oligo antag
COCc1cc(CN2CCCC2)c(O)c2ncccc12 | 10 | 34 | -8 | -3 | 0.98
Nc1nc(CN2CCN(c3ccccc3)CC2)nc(N2CCCc3ccccc32)n1 | 17 | 6 | 34 | -1 | 1.7
CC(=O)c1cccc(NC(=O)Nc2ccc3c(c2)N(C)C(=O)CS3)c1 | 11 | 24 | 16 | 0 | -3.3*
CCN(CC)c1ccc(-n2c(O)c(C=C3N=c4ccccc4=N3)sc2=S)cc1 | . | . | 2 | 100 | .
c1ccc(OCCSc2nnnn2-c2ccccc2)cc1 | 49 | -3 | 21 | -4 | -2.4
CCCC(=O)N=C1SC2CS(=O)(=O)CC2N1c1ccc(C(C)=O)cc1 (stereo unspecified) | -6 | -4 | 0 | 1 | 0.64
CCOC(=O)c1ccccc1NC(=O)c1c(F)c(F)c(F)c(F)c1F | 65* | -4 | 5 | -1 | 0.06
O=C(Nc1cccc(Cl)c1)N1CCN2C(=O)c3ccccc3C12c1ccccc1 (stereo unspecified) | . | -5 | . | . | -3.2*
COc1ccc(Cl)cc1NC(=O)c1ccoc1C | -4 | -8 | 4 | 2 | -0.43
O=C(Nc1cccnc1)/C(N=Nc1cccnc1)=C(\O)c1ccccc1 | . | . | 3 | 11 | .
CN1CCN(c2ccc(Cl)cc2NS(=O)(=O)c2ccccc2Cl)CC1 | -21 | -1 | 20 | 0 | -0.49
CSc1nc2ccc(NS(=O)(=O)c3ccc(Cl)s3)cc2s1 | 99* | 27 | 82* | -12 | -2.5
Cc1cc(Nc2ccccc2)nc(-c2ccccc2O)n1 | 100* | 4 | 0 | 0 | -1.4
CCOC(=O)C1=C(C)NC(SCC(=O)Nc2cc(C)on2)=C(C#N)C1c1cccs1 (stereo unspecified) | 94* | -1 | 10 | 3 | -0.56
COc1ccc(CNC(=S)Nc2cccc(C)c2C)cc1 | . | 1 | -15 | -1 | 0.08
O=C(NC1CCCCC1)C(c1ccc2ncccc2c1)N(Cc1ccccc1)C(=O)c1ccc2c(c1)OCCO2 (stereo unspecified) | . | -5 | -6 | 5 | -1.9
COc1cccc(C(=O)Nc2nnc(-c3ccc(F)cc3)o2)c1 | 16 | . | . | . | .
COc1ccc(-c2cc(C(=O)N3CCc4ccccc4C3)no2)cc1OC | 75* | -24 | -22 | 3 | 0.11
COc1ccc(CNS(=O)(=O)c2cc(OCC(N)=O)c(C)cc2Cl)cc1 | . | -4 | 3 | -1 | 0.32
CCc1ccc(-c2cc(C(=O)Nn3cnnc3)c3ccccc3n2)cc1 | . | -5 | 78* | -7 | 0.24
CC(C)n1c(SCC(=O)N2CCCc3ccccc32)nc2c1c(=O)n(C)c(=O)n2C | 3 | . | . | . | .
Cc1nc(N2CCN(c3ccccc3)CC2)nc2c1C(=O)CCC2 | 91* | -1 | 6 | 3 | -0.71
CN1/C(=C/C(=O)c2nc(S(C)(=O)=O)ncc2Cl)C(C)(C)c2ccccc21 | 48 | -3 | 10 | -3 | -3.8*
CN(C)c1nc(SCCOC(=O)Nc2ccccc2)nc(N(C)C)n1 | 86* | -29 | -4 | 2 | -0.22
Cc1c(C(=O)OC2CCCC2C)[nH]c2c1C(=O)CCC2 (stereo unspecified) | 84* | -1 | 23 | 1 | .
SMILES | tolC growth inh | E coli WT exp | CD11b adhes inh | CD11b adhes enh | Pyk2 oligo antag
N#CC1=C(N)Oc2n[nH]c(-c3cccs3)c2C1c1ccsc1 (stereo unspecified) | 98* | -2 | 8 | -7 | 0.3
O=c1cc(-c2ccccc2)[nH]n1-c1ccc([N+](=O)[O-])cc1 | . | 20 | . | . | -0.68
COc1cc(Cc2cnc(N)nc2N)cc(OC)c1OC | 97* | 100* | 12 | -3 | .
CC(Oc1ccccc1)C(=O)NNS(=O)(=O)c1ccc([N+](=O)[O-])cc1 (stereo unspecified) | . | . | . | . | -0.55
CCc1ccc(-c2nc(CSCC(=O)N3CCN(c4ncccn4)CC3)c(C)o2)cc1 | 16 | -4 | 79* | -7 | .
O=C(C1CCC1)N1CCc2cc(S(=O)(=O)N3CCc4ccccc4C3)ccc21 | 34 | . | . | . | .
O=C1CCCc2nc3nc4ccccc4n3cc21 | 93* | 46 | 3 | -9 | .
CC(C)[C@H](N)c1nnc(SC/C=C/c2ccccc2)o1 | . | 12 | . | . | -0.02
Cc1ccccc1NC1=C/C(=N\S(=O)(=O)c2cccs2)c2ccccc2C1=O | . | -1 | 26 | -6 | -4*
O=C(CSc1nc2ccccc2o1)Nc1nc2c(s1)CCCC2 | 63* | . | . | . | .
O=C(Nc1nnc(-c2ccc3c(c2)CCCC3)o1)C1COc2ccccc2O1 (stereo unspecified) | 100* | 0 | 3 | 2 | .
COc1ccc(Cc2nc(C(=O)Nc3ccccc3)cs2)cc1 | . | 8 | 88* | -7 | -0.07
COc1cc(CN(C)Cc2ccccc2)cc(OC)c1O | . | -3 | 87* | -10 | -0.31
Cc1cccc(S(=O)(=O)Nc2nc3ccccc3nc2NCc2ccco2)c1 | 75* | -3 | 16 | -7 | 0.12
O=C(Nc1nnc(-c2ccccc2)o1)Nc1ccccc1Cl | 29 | -3 | 34 | -2 | .
CC(C)(C)c1csc(NC(=O)Cn2c(=O)oc3ccccc32)n1 | 57 | 12 | -54 | -1 | -3.4*
CCc1ccc2[nH]c(=O)c(C(c3nnnn3CCOC)N3CCN(c4ccc(F)cc4)CC3)cc2c1 (stereo unspecified) | 78* | 0 | -2 | 0 | 0.37
O=C(NCC(=O)N(Cc1cccs1)C(C(=O)NC1CCCC1)c1ccco1)c1cccs1 (stereo unspecified) | 12 | 8 | -1 | -1 | -0.23
O=C(CSc1nc2ccccc2o1)Nc1nc2ccccc2s1 | 33 | -4 | 9 | 83* | 2
Oc1c(Br)cc(Br)cc1/C=N/c1nc2c(s1)CCCC2 | . | 67* | . | . | 1.2
O=S(=O)(c1ccc(Nc2ccc(-c3ccc4c(c3)OCCO4)nn2)cc1)N1CCCC1 | . | -13 | 26 | -2 | -1.8
C=CCOc1ccc2ccccc2c1CNc1ncn[nH]1 | 6 | -4 | -6 | 1 | 0.05
CC(C)CNC(=O)CCc1c[nH]c2ccccc12 | . | 7 | 16 | 0 | -0.09
O=c1cc(O)c2c(=O)n(-c3ccccc3)c3ccccc3c2o1 | 43 | 0 | 19 | 4 | 1.5
COc1cc(NS(=O)(=O)c2ccc(OC)c(C)c2C)c(OC)cc1Cl | 65* | -11 | 56 | 1 | -1.8
SMILES | tolC growth inh | E coli WT exp | CD11b adhes inh | CD11b adhes enh | Pyk2 oligo antag
CC(C)(C)c1cc(C(F)(F)F)nc(SCCCNC(=O)c2ccco2)n1 | 100* | 7 | 13 | -2 | -0.07
COc1cc(/C=C(\C#N)c2nc3ccccc3[nH]2)c([N+](=O)[O-])cc1OCc1ccccc1 | . | -10 | -1 | 31 | -1.4
CCOC(=O)c1c(-c2ccccc2)nnn1-c1nc(OCC)nc(N2CCCCC2)n1 | 75* | 2 | -26 | 2 | -1.6
COc1cccc(-c2nn(C)c3sc(C(=O)N4CCN(c5ccccn5)CC4)cc23)c1 | 42 | -20 | 62 | 0 | -3.9*
COc1nnc(-c2ccc(N3CCCCC3)c(N)c2)c2ccccc12 | 63* | . | . | . | -0.48
Cc1ccc(/C=C/C(=O)C2C(=O)c3ccccc3C2=O)cc1 | . | -7 | 95* | -12 | 0.07
FC(F)(F)c1cc(-c2ccccc2)nc(NCC2CCCO2)n1 (stereo unspecified) | 22 | 14 | 9 | -1 | -1.3
COc1cccc(OCCc2c(C)n[nH]c2C)c1 | . | 5 | 6 | -3 | 0.77

Bioassay records from PubChem BioAssay.
